According to ChEMBL document CHEMBL6127097, “Structure-Guided Discovery of cis-Hexahydro-pyrido-oxazinones as Reversible, Drug-like Monoacylglycerol Lipase Inhibitors” (J Med Chem, 2024):
In brackets after ≈: the same amount, converted by molar mass.

Experiments:
[1] = Aqueous solubility of compound in phosphate buffer at pH 6.5 by HPLC or MS/MS analysis; type: physicochemical; settings: phosphate buffer, read-out: solubility
Summary of the method: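 Lyophilization solubility assay (LYSA) starting from a 10 mM DMSO stock. DMSO was removed by centrifugal vacuum evaporation, then 0.05 M phosphate buffer pH 6.5 was added and samples sonicated. Filtrates were analysed by MS/MS and/or HPLC against a 4- to 7-point calibration curve.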

Monoglyceride lipase = target: T1, Monoglyceride lipase (Homo sapiens, UniProt Q99685); assay: Inhibition of human MAGL using native substrate by Rapidfire MS assay
T1 sequence (Q99685 whole entry): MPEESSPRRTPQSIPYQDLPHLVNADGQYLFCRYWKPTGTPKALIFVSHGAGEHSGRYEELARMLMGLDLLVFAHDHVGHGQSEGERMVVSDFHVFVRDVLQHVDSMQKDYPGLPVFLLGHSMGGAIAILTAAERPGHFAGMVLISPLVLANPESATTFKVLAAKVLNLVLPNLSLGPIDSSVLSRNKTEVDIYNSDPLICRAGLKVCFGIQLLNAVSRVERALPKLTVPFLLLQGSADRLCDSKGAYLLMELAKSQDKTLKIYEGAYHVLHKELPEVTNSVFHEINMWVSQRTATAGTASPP

[2] = Octanol-water partition coefficient, logD of the compound at pH 7.4 incubated for 1.5 hrs by shake flask based LC-UV/MS analysis; type: physicochemical; settings: pH 7.4
Summary of the method: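 CAMDIS shake-flask variant. 10 mM DMSO stock is diluted into 25 mM phosphate pH 7.4 over a 1-octanol-impregnated PVDF membrane and shaken 1.5 h at 21 °C, at two octanol/buffer ratios, in triplicate. Remaining aqueous concentration is read by LC/MS; logD comes from the difference with and without octanol.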

[3] = Free fraction in human plasma incubated for 5 hrs by equilibrium dialysis based LC-MS/MS analysis; type: ADME, cell-free
Summary of the method: (§1)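 Equilibrium dialysis across a 12–14 kDa cutoff membrane in a Teflon 96-well device. Pooled frozen plasma is adjusted to pH 7.4 and spiked at 1000 nM initial total, against Soerensen buffer pH 7.4. Incubation is 5 h at 37 °C, 5% CO2, with diazepam control in each well. %fu = 100 × buffer/matrix concentration after dialysis; recovery accepted at 80–120%.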

[4] = Plasma protein binding in human assessed as fraction unbound by equilibrium dialysis based LC-MS/MS method; type: ADME, cell-free; summary of the method: as §1
[5] = Half-life in C57BL/6 mouse at 24 mg/kg, ip measured upto 7 hrs by LC-MS/MS analysis; settings: in vivo
[6] = Ratio of drug concentration in C57BL/6 mouse CSF to plasma at 24 mg/kg, ip measured upto 7 hrs by LC-MS/MS analysis
[7] = Tmax in C57BL/6 mouse at 24 mg/kg, ip measured upto 7 hrs by LC-MS/MS analysis; settings: in vivo
[8] = Tmax in C57BL/6 mouse at 5.1 mg/kg, po measured upto 7 hrs by LC-MS/MS analysis; settings: in vivo
[9] = Unbound brain to plasma partition coefficient of compound in C57BL/6 mouse at 24 mg/kg, ip measured upto 7 hrs by LC-MS/MS analysis; settings: read-out: K(p,uu,brain)
[10] = Cmax in C57BL/6 mouse at 5.1 mg/kg, po measured upto 7 hrs by LC-MS/MS analysis; settings: in vivo
[11] = Cmax in C57BL/6 mouse at 24 mg/kg, ip measured upto 7 hrs by LC-MS/MS analysis; settings: in vivo
[12] = Ratio of drug concentration in C57BL/6 mouse brain to plasma at 24 mg/kg, ip measured upto 7 hrs by LC-MS/MS analysis
[13] = Clearance in C57BL/6 mouse at 1.3 mg/kg, iv measured upto 7 hrs by LC-MS/MS analysis; settings: in vivo
[14] = Volume of distribution at steady state in C57BL/6 mouse at 1.3 mg/kg, iv measured upto 7 hrs by LC-MS/MS analysis; settings: in vivo, read-out: Vdss
[15] = AUClast in C57BL/6 mouse at 24 mg/kg, ip measured upto 7 hrs by LC-MS/MS analysis; settings: in vivo
[16] = Oral bioavailability in C57BL/6 mouse at 5.1 mg/kg measured upto 7 hrs by LC-MS/MS analysis; settings: in vivo
[17] = Half-life in C57BL/6 mouse at 1.3 mg/kg, iv measured upto 7 hrs by LC-MS/MS analysis; settings: in vivo
[18] = AUClast in C57BL/6 mouse at 5.1 mg/kg, po measured upto 7 hrs by LC-MS/MS analysis; settings: in vivo

solubility [1] [µg/mL] | IC50 (Monoglyceride lipase; read-out: IC50) [nM] | IC50 (Monoglyceride lipase; read-out: pIC50 (converted)) [nM] | logD at 1.5 h [2] | Compound | also measured
0.8 (≈ 2.17 µM) | 62 | 57.5 | 3.3 | O=C1COc2ccc(C(=O)N3CCC(Cc4ccc(F)cc4)CC3)cc2N1 | –
15 (≈ 35.8 µM) | 46 | 44.7 | 3.9 | O=C1COc2ccc(C(=O)N3CCC(Cc4cccc(C(F)(F)F)c4)CC3)cc2N1 | –
2 (≈ 4.88 µM) | 3 | – | 3.6 | O=C1COc2ccc(C(=O)N3CCC(c4c[nH]c5ccc(Cl)cc45)CC3)cc2N1 | –
2.9 (≈ 7.49 µM) | 965 | 912 | 3.8 | O=C(c1ccc2cn[nH]c2c1)N1CCC(Cc2ccc(C(F)(F)F)cc2)CC1 | –
377 (≈ 921 µM) | 569 | – | 3.2 | O=C1C[C@H]2CCN(C(=O)N3CCC(Cc4ccc(C(F)(F)F)cc4)CC3)C[C@H]2N1 | –
< 0.1 | 1 | 0.437 | 3.8 | O=C1COc2ccc(C(=O)N3CCC(C(c4ccccc4)c4ccccc4)CC3)cc2N1 | –
0.3 (≈ 0.732 µM) | 21 | – | 3.8 | O=C1COc2ccc(C(=O)N3CCC(c4c[nH]c5cc(Cl)ccc45)CC3)cc2N1 | –
1.1 (≈ 3.14 µM) | 75 | – | 3.2 | O=C1COc2ccc(C(=O)N3CCC(Cc4ccccc4)CC3)cc2N1 | –
36 (≈ 97.7 µM) | 51 | 49 | 3.6 | O=C1COc2ccc(C(=O)N3CCC(Cc4cccc(F)c4)CC3)cc2N1 | –
6.9 (≈ 15.9 µM) | 2500 | 2400 | 3.7 | O=C1CSc2ccc(C(=O)N3CCC(Cc4ccc(C(F)(F)F)cc4)CC3)cc2N1 | –
37 (≈ 98.6 µM) | 37 | – | 2.9 | O=C1COc2ccc(C(=O)N3CCC(c4c[nH]c5ccccc45)CC3)cc2N1 | –
4.1 (≈ 9.8 µM) | 32 | 28.8 | 3.8 | O=C1COc2ccc(C(=O)N3CCC(Cc4ccc(C(F)(F)F)cc4)CC3)cc2N1 | fraction unbound at 5 h [3]: 0.005; fraction unbound [4]: 0.005
< 0.1 | 1 | – | 3.8 | O=C1COc2ccc(C(=O)N3CCC(C(c4ccc(F)cc4)c4ccc(F)cc4)CC3)cc2N1 | –
114 (≈ 268 µM) | 2200 | – | 3.3 | O=C1CO[C@@H]2CCN(C(=O)N3CCC(Cc4ccc(C(F)(F)F)cc4)CC3)C[C@@H]2N1 | –
78 (≈ 183 µM) | 370 | 347 | 3.2 | O=C1CO[C@H]2CCN(C(=O)N3CCC(Cc4ccc(C(F)(F)F)cc4)CC3)C[C@@H]2N1 (racemic) | –
225 (≈ 529 µM) | 65 | – | 3.2 | O=C1CO[C@H]2CCN(C(=O)N3CCC(Cc4ccc(C(F)(F)F)cc4)CC3)C[C@H]2N1 (racemic) | half-life [5]: 2.9 h; Kp at 7 h [6]: 0.016; Tmax [7]: 1.5 h; Tmax [8]: 2.7 h; Kp uu at 7 h [9]: 0.35; Cmax [10]: 896 ng/mL; Cmax [11]: 12200 ng/mL; Kp at 7 h [12]: 1.7; clearance [13]: 23 mL/min/kg; Vd [14]: 3 L/kg; AUC(0-t) at 7 h [15]: 62100 ng·h/mL; bioavailability [16]: 127%; half-life [17]: 1.5 h; AUC(0-t) at 7 h [18]: 4560 ng·h/mL
